Experiments:
[1] = molecular target: T1, 5-hydroxytryptamine receptor 1A (Homo sapiens) (UniProt P08908); assay: Agonist efficacy on 5-hydroxytryptamine 1A receptor subtype; type: functional
T1 sequence (whole entry): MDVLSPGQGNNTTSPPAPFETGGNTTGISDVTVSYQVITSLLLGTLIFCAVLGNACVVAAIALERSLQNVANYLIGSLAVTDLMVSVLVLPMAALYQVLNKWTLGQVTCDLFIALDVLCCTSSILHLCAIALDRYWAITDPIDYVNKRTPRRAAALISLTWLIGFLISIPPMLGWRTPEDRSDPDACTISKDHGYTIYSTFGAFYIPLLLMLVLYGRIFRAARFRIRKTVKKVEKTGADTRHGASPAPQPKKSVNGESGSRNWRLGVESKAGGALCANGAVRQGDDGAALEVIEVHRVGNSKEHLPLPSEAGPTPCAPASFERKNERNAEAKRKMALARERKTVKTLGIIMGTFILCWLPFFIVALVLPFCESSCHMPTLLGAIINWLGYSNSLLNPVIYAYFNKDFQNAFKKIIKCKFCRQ
How it was run: (§1)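 [35S]GTPγS binding in membranes of HeLa cells stably expressing human 5-HT1A, in 20 mM HEPES, 3 mM MgSO4, 120 mM NaCl pH 7.4. Preincubation 20 min at 30 °C with 30 μM GDP and drug (0.1 nM–100 μM), then 150–250 pM [35S]GTPγS for 30 min at 30 °C. Stimulation above basal was scaled to the 5-HT maximum (100%). Emax and pD2 came from curve fits; triplicate, 2–3 sessions.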

D(2) dopamine receptor = D(2) dopamine receptor (Rattus norvegicus, UniProt P61169); assay: Displacement of [3H]spiperone from rat brain Dopamine receptor D2
How it was run: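 Striata from male Sprague–Dawley rats homogenized in Tris-HCl pH 7.4. Buffer held 10 μM pargiline, 0.1% ascorbic acid, 120 mM NaCl, 5 mM KCl, 2 mM CaCl2, 1 mM MgCl2. Incubated with 0.2–0.6 nM [3H]spiperone for 15 min at 37 °C. Nonspecific binding defined with 1 μM (+)-butaclamol. Filtration, scintillation counting. Ki by Cheng–Prusoff.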

[2] = molecular target: T2, Adrenergic receptor alpha-2 (Rattus norvegicus, UniProt P22086+P19328+P22909); assay: Displacement of [3H]rauwolscine from rat brain Alpha-2 adrenergic receptor
T2 sequence (P22086 whole entry): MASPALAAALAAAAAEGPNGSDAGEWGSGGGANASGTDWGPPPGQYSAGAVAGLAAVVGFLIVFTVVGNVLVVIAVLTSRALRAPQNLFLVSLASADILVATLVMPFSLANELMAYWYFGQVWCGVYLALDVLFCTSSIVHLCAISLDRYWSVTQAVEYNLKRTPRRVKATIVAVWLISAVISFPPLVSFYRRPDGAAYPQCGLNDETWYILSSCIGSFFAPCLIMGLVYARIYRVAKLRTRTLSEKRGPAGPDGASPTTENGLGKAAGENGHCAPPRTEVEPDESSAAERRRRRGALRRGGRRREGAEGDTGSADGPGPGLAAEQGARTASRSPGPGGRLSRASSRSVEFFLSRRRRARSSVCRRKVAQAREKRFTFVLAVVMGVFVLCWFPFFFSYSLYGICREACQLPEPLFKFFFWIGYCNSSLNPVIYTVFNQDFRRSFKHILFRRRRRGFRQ
T2 sequence (P19328 whole entry): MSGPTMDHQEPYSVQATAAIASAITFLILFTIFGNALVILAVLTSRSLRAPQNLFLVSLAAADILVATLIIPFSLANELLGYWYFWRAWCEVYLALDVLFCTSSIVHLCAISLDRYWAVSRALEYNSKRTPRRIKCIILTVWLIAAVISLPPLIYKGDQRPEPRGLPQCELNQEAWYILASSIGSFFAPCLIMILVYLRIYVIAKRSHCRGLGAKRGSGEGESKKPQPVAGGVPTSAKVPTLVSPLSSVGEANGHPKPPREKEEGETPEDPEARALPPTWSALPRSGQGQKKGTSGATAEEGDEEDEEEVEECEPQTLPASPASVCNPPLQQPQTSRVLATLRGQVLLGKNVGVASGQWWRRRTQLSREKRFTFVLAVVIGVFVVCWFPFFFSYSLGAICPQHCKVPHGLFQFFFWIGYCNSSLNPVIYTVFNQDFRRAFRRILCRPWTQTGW
T2 sequence (P22909 whole entry): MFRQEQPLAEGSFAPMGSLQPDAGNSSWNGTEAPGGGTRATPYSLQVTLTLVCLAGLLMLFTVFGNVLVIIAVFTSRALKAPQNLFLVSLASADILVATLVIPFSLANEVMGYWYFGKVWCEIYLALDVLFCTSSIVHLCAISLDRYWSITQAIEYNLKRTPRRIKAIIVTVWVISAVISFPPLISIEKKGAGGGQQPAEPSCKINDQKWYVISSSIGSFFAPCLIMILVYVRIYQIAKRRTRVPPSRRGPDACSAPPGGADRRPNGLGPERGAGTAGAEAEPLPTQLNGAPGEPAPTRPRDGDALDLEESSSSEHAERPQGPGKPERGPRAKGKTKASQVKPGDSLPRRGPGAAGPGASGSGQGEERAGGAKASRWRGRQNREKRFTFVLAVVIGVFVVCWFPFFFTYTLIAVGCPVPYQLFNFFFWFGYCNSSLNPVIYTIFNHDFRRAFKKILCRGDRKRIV
How it was run: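 Rat cerebral cortex membranes (male Sprague–Dawley) were washed in Tris-HCl pH 7.4 and resuspended with 10 μM pargiline and 0.1% ascorbic acid. They were incubated 30 min at 25 °C with 0.5–1.5 nM [3H]rauwolscine. Nonspecific binding was taken with 10 μM phentolamine. Filtration and scintillation counting followed, and Ki was obtained by Cheng–Prusoff.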

[3] = molecular target: T1, 5-hydroxytryptamine receptor 1A (Homo sapiens); assay: Concentration required to obtain 50% maximal stimulation of [35S]GTP gamma-S binding to human cloned 5-HT1A receptors of cell membranes from HeLa cells; type: functional; how it was run: as §1

Sequence of D(2) dopamine receptor (P61169 whole entry): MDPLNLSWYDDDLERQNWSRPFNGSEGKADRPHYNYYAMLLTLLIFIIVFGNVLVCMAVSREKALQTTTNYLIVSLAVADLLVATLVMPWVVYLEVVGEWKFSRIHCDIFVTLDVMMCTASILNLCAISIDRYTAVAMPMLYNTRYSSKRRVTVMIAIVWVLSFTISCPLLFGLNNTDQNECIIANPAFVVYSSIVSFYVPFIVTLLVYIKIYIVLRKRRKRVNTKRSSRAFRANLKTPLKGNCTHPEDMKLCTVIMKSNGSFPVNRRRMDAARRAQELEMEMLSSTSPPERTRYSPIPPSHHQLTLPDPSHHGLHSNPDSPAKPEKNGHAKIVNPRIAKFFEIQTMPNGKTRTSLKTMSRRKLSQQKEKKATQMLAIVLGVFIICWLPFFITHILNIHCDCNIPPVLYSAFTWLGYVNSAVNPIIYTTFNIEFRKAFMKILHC

| SMILES | Max [1] [%] | Ki (D(2) dopamine receptor) [nM] | Log Ki [2] | pD2 [3] |
| --- | --- | --- | --- | --- |
| O[C@@H]1[C@H](NC[C@@H]2COc3ccccc3O2)CC[C@H]1Oc1ccccc1 | 23 | 6170 | -6.27 | 5.87 |
| O[C@@H]1[C@H](NC[C@H]2COc3ccccc3O2)CC[C@H]1Oc1ccccc1 | 100 | 2400 | -6.05 | 5.87 |
| O[C@H]1[C@@H](NC[C@H]2COc3ccccc3O2)CC[C@@H]1Oc1ccccc1 | 82 | 2400 | -6.23 | 7.3 |
| O[C@H]1[C@@H](NC[C@@H]2COc3ccccc3O2)CC[C@@H]1Oc1ccccc1 | 96 | 1120 | -6.21 | 7.96 |

Reference: ChEMBL document CHEMBL1132183 (J Med Chem, 1999)
